Activity calls are given as the source filed them. The rule behind the calls is not given here.
Legend:
[1] = target: T1, Tyrosine-protein phosphatase non-receptor type 1 (Rattus norvegicus, UniProt P20417); assay: Inhibition of PTPase activity using recombinant r-PTP1B as the enzyme and IR-triphosphopeptide as substrate
T1 sequence (P20417 whole entry): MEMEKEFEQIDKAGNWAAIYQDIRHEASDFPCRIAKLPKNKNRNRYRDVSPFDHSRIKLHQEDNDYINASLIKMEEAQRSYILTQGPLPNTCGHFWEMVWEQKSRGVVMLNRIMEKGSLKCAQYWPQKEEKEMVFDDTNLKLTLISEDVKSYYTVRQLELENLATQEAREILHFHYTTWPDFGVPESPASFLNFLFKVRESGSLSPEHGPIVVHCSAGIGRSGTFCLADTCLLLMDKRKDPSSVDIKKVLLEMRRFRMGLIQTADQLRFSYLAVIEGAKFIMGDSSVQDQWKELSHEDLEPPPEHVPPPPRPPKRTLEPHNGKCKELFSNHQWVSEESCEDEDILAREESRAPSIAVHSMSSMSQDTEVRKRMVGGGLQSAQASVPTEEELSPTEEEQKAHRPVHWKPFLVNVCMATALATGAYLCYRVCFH
In short: (§1)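 Rat recombinant PTP1B in 33 mM TRIS-HCl, 2 mM EDTA, 50 mM β-mercaptoethanol, pH 7.4 (about 1000-2000 nmol/min/mg). Preincubated 10 min at 37 °C with or without compound in HEPES buffer pH 7.4. Released phosphate read by malachite green-ammonium molybdate at 650 nm against a phosphate standard. Quadruplicates. IC50 by four-parameter logistic fit.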

[2] = target: T2, Tyrosine-protein phosphatase non-receptor type 1 (Mus musculus) (UniProt P35821); assay: Ability to decrease plasma insulin levels in mouse at a dose 100 mg/kg/day; format: functional, organism-based
T2 sequence (whole entry): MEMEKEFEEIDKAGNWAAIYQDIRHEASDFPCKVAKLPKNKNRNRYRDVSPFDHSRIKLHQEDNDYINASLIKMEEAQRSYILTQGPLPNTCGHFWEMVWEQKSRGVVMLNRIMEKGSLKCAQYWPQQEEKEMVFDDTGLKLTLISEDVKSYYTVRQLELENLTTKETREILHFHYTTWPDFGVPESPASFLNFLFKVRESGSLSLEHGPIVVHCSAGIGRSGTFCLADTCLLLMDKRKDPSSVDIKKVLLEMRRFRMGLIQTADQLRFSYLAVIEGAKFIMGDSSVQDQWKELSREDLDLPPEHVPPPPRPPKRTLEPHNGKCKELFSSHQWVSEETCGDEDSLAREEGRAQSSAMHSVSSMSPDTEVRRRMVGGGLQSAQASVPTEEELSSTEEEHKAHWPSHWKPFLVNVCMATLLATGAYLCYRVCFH
In short: (§2)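 Diabetic db/db or ob/ob mice dosed orally once daily for 4 days. Plasma glucose and insulin reported as percent change from a vehicle-treated group. 4-6 mice per group. Significance set at p < 0.05 or p < 0.01 versus vehicle; NS means generally less than -15% change.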

[3] = target: T2, Tyrosine-protein phosphatase non-receptor type 1 (Mus musculus); assay: In vivo ability to decrease plasma glucose levels in diabetic C57BL/KsJ ob/ob mouse at a dose 100 mg/kg/day; format: functional, organism-based; in short: as §2
[4] = target: T3, Tyrosine-protein phosphatase non-receptor type 1 (Rattus norvegicus) (UniProt P20417); assay: Inhibition of PTPase (PTP1B) activity in rat hepatic membrane at 50 uM concentration, using pNPP as the substrate; format: cell membranes; details: Liver
T3 sequence (whole entry): T1 sequence (P20417 whole entry)
In short: (§3)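 Liver membranes from male Sprague-Dawley rats (100-150 g), about 30 µg protein per well. Preincubated 10 min at 37 °C with compound in 1.25% DMSO in 50 mM HEPES pH 7.4. Then 6.33 mM pNPP for 30 min at 37 °C, stopped with NaOH. p-Nitrophenol read at 410 nm. Run in triplicate. Reported as percent of untreated control.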

[5] = target: T3, Tyrosine-protein phosphatase non-receptor type 1 (Rattus norvegicus); assay: Inhibition of PTPase activity using recombinant r-PTP1B as the enzyme and IR-triphosphopeptide as substrate at 50 uM; in short: as §1
Mus musculus [6] = assay: Evaluated in vivo for their ability to decrease plasma glucose levels in diabetic C57BL/KsJ db/db mouse at a dose 100 mg/kg/day.; format: functional; in short: as §2
[7] = target: T1, Tyrosine-protein phosphatase non-receptor type 1; assay: Inhibition of PTPase activity using recombinant r-PTP1B and IR-triphosphopeptide as substrate; ND is no data.; in short: as §1
Mus musculus [8] = assay: Evaluated in vivo for their ability to decrease plasma glucose levels in diabetic C57BL/KsJ db/db mouse at a dose 100 mg/kg/day, *p indicates <0.05; format: functional
In short: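 Mice dosed orally once daily for 4 days; plasma glucose and insulin measured and expressed as percent change versus a vehicle-treated group (mean ± SE, 4-6 mice/group). NS is generally less than -15% change. Significance is versus vehicle-treated mice.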

[9] = target: T3, Tyrosine-protein phosphatase non-receptor type 1 (Rattus norvegicus); assay: Inhibition of Protein-tyrosine phosphatase 1B activity in rat hepatic membrane at a concentration of 50 uM using pNPP as the substrate; format: cell membranes; details: Liver; in short: as §3
[10] = target: T4, Tyrosine-protein phosphatase non-receptor type 1 (Homo sapiens, UniProt P18031); assay: Concentration required to inhibit PTPase activity, recombinant Protein Tyrosine Phosphatase 1b as the enzyme; in short: as §1
T4 sequence (P18031 whole entry): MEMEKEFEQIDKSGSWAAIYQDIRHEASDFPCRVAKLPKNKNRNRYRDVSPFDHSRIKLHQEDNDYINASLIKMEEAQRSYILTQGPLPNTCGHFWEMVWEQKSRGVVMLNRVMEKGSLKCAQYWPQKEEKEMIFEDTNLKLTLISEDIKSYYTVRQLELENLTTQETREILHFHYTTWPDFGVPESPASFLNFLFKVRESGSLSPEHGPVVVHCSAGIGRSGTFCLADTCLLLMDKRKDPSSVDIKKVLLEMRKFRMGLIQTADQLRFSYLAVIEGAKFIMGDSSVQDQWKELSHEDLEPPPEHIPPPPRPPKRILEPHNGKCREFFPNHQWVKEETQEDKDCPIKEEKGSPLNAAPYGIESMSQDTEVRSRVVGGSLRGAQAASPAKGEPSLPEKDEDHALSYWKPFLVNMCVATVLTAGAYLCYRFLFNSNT

Structure (SMILES)	IC50 [1]	Decrease [2]	Decrease [3]	inhibition [4]	further results
CCCCc1oc2ccccc2c1Cc1cccc(/C(C)=C/Cn2oc(=O)[nH]c2=O)c1	1.3 µM	–	–	–	–
C/C(=C\Cn1oc(=O)[nH]c1=O)c1cccc(OCc2coc(-c3ccc(C(F)(F)F)cc3)n2)c1	19 µM	Not significant	Not significant	32%	–
COc1ccc(/C(=C\Cn2oc(=O)[nH]c2=O)c2cccc(OCc3nc(-c4ccc(C(F)(F)F)cc4)oc3C)c2)cc1	–	Not significant	Not significant	56%	inhibition [5]: 34%
C/C(=C\CN1CC(=O)NC1=O)c1cccc(OCc2nc(-c3ccc(C(F)(F)F)cc3)oc2C)c1	13 µM	Not significant	Not significant	–	–
Cc1oc(-c2ccc(Cl)cc2)nc1COc1cccc(/C=C/C(C)n2oc(=O)[nH]c2=O)c1 (centres undefined)	–	Not significant	Not significant	33%	Decrease (Mus musculus [6]): 20%; IC50 [7]: Not significant
C/C(=C\Cn1oc(=O)[nH]c1=O)c1cccc(OCc2cc(C(F)(F)F)cc(C(F)(F)F)c2)c1	4.1 µM	–	–	–	–
CCCC/C(=C\Cn1oc(=O)[nH]c1=O)c1cccc(Oc2ccccc2)c1	2 µM	–	–	63%	–
C/C(=C\CC1OC(=O)NC1=O)c1cccc(OCc2nc(-c3ccccc3)oc2C)c1 (centres undefined)	–	Not significant	Not significant	23%	Decrease (Mus musculus [6]): 18%; IC50 [7]: Not significant
COc1cc(OCc2nc(-c3ccc(C(F)(F)F)cc3)oc2C)cc(/C(C)=C/Cn2oc(=O)[nH]c2=O)c1	–	–	–	49%	inhibition [5]: 12%
C/C(=C\Cn1oc(=O)[nH]c1=O)c1cccc(OCc2ccc3c(Cl)cccc3c2)c1	16 µM	–	–	20%	–
Cc1oc(-c2ccc(C(F)(F)F)cc2)nc1COc1ccc2oc(Cn3oc(=O)[nH]c3=O)cc2c1	–	–	–	14%	IC50 [7]: Not significant
C/C(=C\CC1OC(=O)NC1=O)c1cccc(OCc2nc(-c3ccc(OCC(F)(F)F)cc3)oc2C)c1 (centres undefined)	–	Not significant	Not significant	37%	Decrease (Mus musculus [6]): inactive; IC50 [7]: Not significant
C/C(=C\Cn1oc(=O)[nH]c1=O)c1cccc(OCCc2nc(-c3ccccc3)oc2C)c1	24 µM	Not significant	Not significant	45%	Decrease (Mus musculus [6]): 38%
C/C(=C\Cn1oc(=O)[nH]c1=O)c1cccc(OCc2nc(-c3ccc(OCC(F)(F)F)cc3)oc2C)c1	–	Not significant	Not significant	52%	Decrease (Mus musculus [8]): 44%; IC50 [7]: Not significant
C/C(=C\Cn1oc(=O)[nH]c1=O)c1ccccc1OCc1nc(-c2ccc(C(F)(F)F)cc2)oc1C	43 µM	Not significant	Not significant	Not significant	–
CC1(COc2ccc(CC3SC(=O)NC3=O)cc2)CCCCC1 (centres undefined) [CIGLITAZONE]	–	–	–	20%	Decrease (Mus musculus [6]): 32%
Cc1oc(-c2ccc(C(F)(F)F)cc2)nc1COc1ccc2c(c1)C=C/C2=C\Cn1oc(=O)[nH]c1=O	–	–	–	31%	inhibition [5]: 83%
C/C(=C\Cn1oc(=O)[nH]c1=O)c1cccc(OCc2nc(-c3ccccc3)oc2C)c1 (stereo in doubt; 49)	–	–	–	–	inhibition [9]: 35%

Structure (SMILES)	IC50 [1]	Decrease [2]	Decrease [3]	inhibition [4]	further results
C/C(=C\Cn1oc(=O)[nH]c1=O)c1ccc2oc(Cc3nc(-c4ccc(C(F)(F)F)cc4)oc3C)cc2c1	–	–	–	57%	inhibition [5]: 53%; Decrease (Mus musculus [8]): 31%
Cc1oc(-c2ccc(C(F)(F)F)cc2)nc1COc1cccc(C2(C)CC2Cn2oc(=O)[nH]c2=O)c1 (centres undefined)	–	Not significant	Not significant	51%	inhibition [5]: 1%
CCCC/C(=C\Cn1oc(=O)[nH]c1=O)c1cccc(Oc2ccc(C)cc2)c1	13 µM	–	–	62%	–
Cc1oc(-c2ccccc2)nc1COc1cccc(C#CC(C)n2oc(=O)[nH]c2=O)c1 (centres undefined)	–	Not significant	Not significant	23%	–
Cc1oc(-c2ccc(C(F)(F)F)cc2)nc1COc1cccc(/C(=C/Cn2oc(=O)[nH]c2=O)C2CCCCC2)c1	–	Not significant	Not significant	66%	inhibition [5]: 49%
C/C(=C\Cn1oc(=O)[nH]c1=O)c1cccc(COc2cc(C(F)(F)F)cc(C(F)(F)F)c2)c1	12 µM	–	–	64%	–
C/C(=C\C(C)n1oc(=O)[nH]c1=O)c1cccc(OCc2nc(-c3ccc(C(F)(F)F)cc3)oc2C)c1 (centres undefined)	–	Not significant	Not significant	38%	Decrease (Mus musculus [6]): 16%
C/C(=C\Cc1nnn[nH]1)c1cccc(OCc2nc(-c3ccc(OC(F)(F)F)cc3)oc2C)c1	–	–	–	29%	IC50 [10]: 13 µM
Cc1oc(-c2ccc(C(F)(F)F)cc2)nc1COc1cccc(/C(=C/Cn2oc(=O)n(CC(=O)O)c2=O)c2ccccc2)c1	–	–	–	24%	IC50 [10]: 0.85 µM
CCCC/C(=C\Cn1oc(=O)n(CC(=O)O)c1=O)c1cccc(OCc2cc(Cl)cc(Cl)c2)c1	–	–	–	31%	IC50 [10]: 48 µM
CCCCCCCCC(=CCn1oc(=O)n(CC(=O)O)c1=O)c1cccc(OCc2nc(-c3ccc(C(F)(F)F)cc3)oc2C)c1	–	–	–	64%	IC50 [10]: 0.12 µM
CCCC/C(=C\Cn1oc(=O)[nH]c1=O)c1cccc(Oc2ccc(OC)cc2)c1	10 µM	–	–	62%	–
C/C(=C\Cn1oc(=O)[nH]c1=O)c1cccc(OCc2nc(-c3ccccc3)oc2C)c1 (stereo in doubt; 67)	–	–	–	–	inhibition [9]: 25%
CCCC/C(=C\Cn1oc(=O)[nH]c1=O)c1cccc(OCc2nc(-c3ccc(C(F)(F)F)cc3)oc2-c2ccccc2)c1	–	–	–	76%	IC50 [10]: 0.37 µM
Cc1oc(-c2ccc(C(F)(F)F)cc2)nc1COc1cccc(CCCn2oc(=O)[nH]c2=O)c1	–	Not significant	Not significant	54%	inhibition [5]: 4.3%; Decrease (Mus musculus [8]): 21%
C/C(=C\Cn1oc(=O)[nH]c1=O)c1cccc(OCc2noc(-c3ccccc3)n2)c1	3 µM	–	–	17%	–
C/C(Cn1oc(=O)[nH]c1=O)=C(/C)c1cccc(OCc2nc(-c3ccc(C(F)(F)F)cc3)oc2C)c1	–	–	–	47%	Decrease (Mus musculus [6]): 20%

Reference: ChEMBL document CHEMBL1132971, “New azolidinediones as inhibitors of protein tyrosine phosphatase 1B with antihyperglycemic properties” (J Med Chem, 2000)
